Measured values taken from ChEMBL document CHEMBL1649102, “Stereochemical survey of digitoxin monosaccharides: new anticancer analogues with enhanced apoptotic activity and growth inhibitory effect on human non-small cell lung cancer cell” (ACS Med Chem Lett, 2011).
The source made the active and inactive calls. The calls are words filed in the database; no cut-off is given here.

Assays:
[1] = tested on: NCI-H460; assay: Growth inhibition of human NCI-H460 cells after 48 hrs by MTT assay; format: functional; conditions: NCI-H460, 48 h
Procedure, shortened: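 NCI-H460 cells in RPMI 1640 with 10% FBS were seeded at 10,000 cells/well for 12 h. Drug was diluted 1000× from DMSO into 1% FBS medium (DMSO <0.1%). Time-course runs used 50 nM; dose–response runs used 48 h exposure. Viability was read by MTT (4 h), with formazan dissolved in DMSO for 45 min and read at 562 nm. Triplicate wells, ≥3 runs (N = 9), two-way ANOVA.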

[2] = tested on: NCI-H460; assay: Cytotoxicity against human NCI-H460 cells assessed as cell death at 50 nM after 12 hrs by Hoechst-33342 staining and propidium iodide staining; format: functional, cell-based; conditions: NCI-H460, 12 h
Procedure, shortened: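 NCI-H460 cells were seeded at 50,000 cells/well for 12 h, then exposed 12 h in serum-free medium (DMSO <0.1%). Cells were stained with Hoechst 33342 (10 µg/ml) and propidium iodide (20 µg/ml) for 30 min at 37°C. Condensed or fragmented nuclei were scored by fluorescence microscopy, and apoptotic index = apoptotic/total nuclei ×100. Duplicate wells, ≥3 runs (N = 6).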

[3] = tested on: DU-145; assay: Growth inhibition of human DU145 cells; format: functional
Procedure, shortened: (§1)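 NCI-60 cell lines grown in RPMI 1640 with 5% FBS and 2 mM L-glutamine, plated at 5,000–40,000 cells/well and preincubated 24 h. Time-zero plates were TCA-fixed. Drug was given at five concentrations (10-fold or ½-log dilutions from DMSO stock) for 48 h at 37°C. Cells were TCA-fixed, stained with SRB, and read at 515 nm. GI50 is where [(Ti−Tz)/(C−Tz)]×100 = 50.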

[4] = tested on: NCI-H460; assay: Induction of apoptosis human NCI-H460 cells assessed as cellular degradation at 50 nM after 12 hrs by Hoechst-33342 staining; format: functional
Procedure, shortened: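 NCI-H460 seeded 50,000 cells/well for 12 h, then exposed 12 h in serum-free medium (DMSO <0.1%). Stained 30 min at 37°C with 10 µg/ml Hoechst 33342 plus 20 µg/ml propidium iodide. Condensed or fragmented nuclei scored by fluorescence microscopy; apoptotic index = apoptotic/total nuclei ×100. 2 replicate wells, ≥3 runs (N = 6).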

[5] = tested on: A498; assay: Growth inhibition of human A498 cells; format: functional; procedure, shortened: as §1
[6] = tested on: OVCAR-8; assay: Growth inhibition of human OVCAR8 cells; format: functional; procedure, shortened: as §1
[7] = tested on: A549; assay: Growth inhibition of human A549 cells; format: functional; procedure, shortened: as §1
[8] = tested on: HCT-116; assay: Growth inhibition of human HCT116 cells; format: functional; procedure, shortened: as §1
[9] = tested on: TK-10; assay: Growth inhibition of human TK10 cells; format: functional
Procedure, shortened: (§2)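 NCI-60 panel SRB assay. Cells in RPMI 1640 with 5% FBS and 2 mM L-glutamine, plated at 5,000-40,000 cells/well and grown 24 h before dosing; time-zero plates TCA-fixed. Five concentrations (10-fold or ½ log dilutions, from DMSO stock) applied for 48 h at 37°C. TCA fixation (16% final for suspension cells), SRB stain, absorbance 515 nm; GI50 from net protein increase versus control.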

[10] = tested on: SN12C; assay: Growth inhibition of human SN12C cells; format: functional; procedure, shortened: as §2
[11] = tested on: UO-31; assay: Growth inhibition of human UO31 cells; format: functional; procedure, shortened: as §2
[12] = tested on: CAKI-1; assay: Growth inhibition of human Caki1 cells; format: functional; procedure, shortened: as §1
[13] = tested on: NCI-H460; assay: Growth inhibition of human NCI-H460 cells; format: functional; procedure, shortened: as §1
[14] = tested on: RXF 393; assay: Growth inhibition of human RXF393 cells; format: functional; procedure, shortened: as §1
[15] = tested on: 786-0; assay: Growth inhibition of human 786-0 cells; format: functional; procedure, shortened: as §1
[16] = tested on: MOLT-4; assay: Growth inhibition of human MOLT4 cells; format: functional; procedure, shortened: as §1
[17] = Growth inhibition of human NCI60 cells; format: functional; procedure, shortened: as §1
[18] = tested on: ACHN; assay: Growth inhibition of human ACHN cells; format: functional; procedure, shortened: as §1
[19] = tested on: OVCAR-3; assay: Growth inhibition of human OVCAR3 cells; format: functional; procedure, shortened: as §1

Row | Compound | GI50 [1] [µM] | IC50 [2] [µM] | growth inhibition (GI) [3] | Activity [4] [%] | growth inhibition (GI) [5] | growth inhibition (GI) [6] | growth inhibition (GI) [7] | growth inhibition (GI) [8] | growth inhibition (GI) [9] | growth inhibition (GI) [10] | growth inhibition (GI) [11] | growth inhibition (GI) [12] | growth inhibition (GI) [13] | growth inhibition (GI) [14] | growth inhibition (GI) [15] | growth inhibition (GI) [16] | GI50 [17] [µM] | growth inhibition (GI) [18] | growth inhibition (GI) [19]
1 | C[C@H]1O[C@@H](O[C@H]2[C@@H](O)C[C@H](O[C@H]3[C@@H](O)C[C@H](O[C@H]4CC[C@@]5(C)[C@H](CC[C@@H]6[C@@H]5CC[C@]5(C)[C@@H](C7=CC(=O)OC7)CC[C@]65O)C4)O[C@@H]3C)O[C@@H]2C)C[C@H](O)[C@@H]1O [DIGITOXIN] | 0.0107 | 0.357 |  |  |  |  |  |  |  |  |  |  |  |  |  |  |  |  | 
2 | C[C@H]1O[C@@H](O[C@H]2CC[C@@]3(C)[C@H](CC[C@@H]4[C@@H]3CC[C@]3(C)[C@@H](C5=CC(=O)OC5)CC[C@]43O)C2)C[C@H](O)[C@@H]1O | 0.0038 | 0.0748 | Active | 28.8 | Active | Active | Active | Active | Active | Active | Active | Active | Active | Active | Active | Active | 0.025 | Active | Active
3 | C[C@@H]1O[C@@H](O[C@H]2CC[C@@]3(C)[C@H](CC[C@@H]4[C@@H]3CC[C@]3(C)[C@@H](C5=CC(=O)OC5)CC[C@]43O)C2)CC[C@H]1O [RAMNODIGIN] | 0.0022 | 0.0557 | Active | 33 | Active | Active | Active | Active | Active | Active | Active | Active | Active | Active | Active | Active | 0.012 | Active | Active
4 | C[C@@H]1O[C@@H](O[C@H]2CC[C@@]3(C)[C@H](CC[C@@H]4[C@@H]3CC[C@]3(C)[C@@H](C5=CC(=O)OC5)CC[C@]43O)C2)C=C[C@H]1O |  |  |  |  |  |  |  |  |  |  |  |  |  |  |  |  | 0.001 |  | 
5 | C[C@H]1O[C@H](O[C@H]2CC[C@@]3(C)[C@H](CC[C@@H]4[C@@H]3CC[C@]3(C)[C@@H](C5=CC(=O)OC5)CC[C@]43O)C2)C=C[C@@H]1O |  |  |  |  |  |  |  |  |  |  |  |  |  |  |  |  | 0.001 |  | 
